# According to ChEMBL document CHEMBL3297654, “Synthesis, antimicrobial and cytotoxic activities, and structure-activity relationships of gypsogenin derivatives against human cancer cells” (Eur J Med Chem, 2014):
# The source made the active and inactive calls. The rule behind the calls is not given here.
# Tests used:
# SAOS-2 [1] = assay: Induction of apoptosis in human Saos2 cells at 20 uM after 48 hrs by Hoechst 33258/propidium iodide staining based phase contrast microscopic analysis; type: functional
# Summary of the method: (§1)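 Cells in 48-well plates treated with 0.5, 10, 20 or 40 µM for 24 and 48 h. Values are read at 48 h, 20 µM for test agents and 0.5 µM for controls. Staining is Hoechst 33258/propidium iodide double staining with fluorescence microscopy. Blue nuclei are viable or early-to-mid apoptotic, and pink nuclei are late apoptotic or necrotic. Apoptosis and necrosis are scored from chromatin condensation as % of cells. Cells are grown at 37 °C in 5% CO2 in RPMI, DMEM or McCoy's 5A with 10–15% heat-inactivated FCS.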
# HL-60 [2] = assay: Antiproliferative activity against human HL60 cells after 24 and 72 hrs by MTT assay; type: functional, cell-based
# Summary of the method: (§2)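 ATCC human cell lines are kept in RPMI, DMEM or McCoy's 5A with 10–15% heat-inactivated FCS at 37 °C and 5% CO2. They are seeded at 1×10^4–1×10^5 cells/mL in 48-well plates and exposed to 0.5, 10, 20 or 40 µM. Viability is read by MTT (590 nm) at 24 and 72 h. Growth is expressed relative to untreated cells and IC50 is fitted, in triplicate.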
# Caco-2 [3] = assay: Induction of necrosis in human Caco2 cells at 20 uM after 48 hrs by Hoechst 33258/propidium iodide staining based phase contrast microscopic analysis; type: functional; summary of the method: as §1
# Nakaseomyces glabratus = assay: Antimicrobial activity against Candida glabrata assessed as zone of inhibition at 30 uL for 24 hrs at 30 degC by disk diffusion test; type: functional, organism-based
# Summary of the method: (§3)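 Agar well diffusion on Mueller Hinton agar seeded with 0.1 mL broth culture (18–24 h), adjusted to 0.5 McFarland (about 1×10^8 bacteria or 1×10^6 yeast cells/mL). A 6 mm well is filled with 30 µL of compound from a fresh 1000 µg/mL DMSO stock. Plates are held at 30 °C for 24 h and inhibition zone diameter is read in mm.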
# Bacillus thuringiensis [4] = assay: Antimicrobial activity against Bacillus thuringiensis assessed as zone of inhibition at 30 uL for 24 hrs at 30 degC by disk diffusion test; type: functional; summary of the method: as §3
# Saccharomyces cerevisiae = assay: Antimicrobial activity against Saccharomyces cerevisiae ATCC 9763 assessed as zone of inhibition at 30 uL for 24 hrs at 30 degC by disk diffusion test; type: functional, organism-based; summary of the method: as §3
# MCF7 [5] = assay: Induction of apoptosis in human MCF7 cells at 20 uM after 48 hrs by Hoechst 33258/propidium iodide staining based phase contrast microscopic analysis; type: functional; summary of the method: as §1
# Bacillus subtilis [6] = assay: Antimicrobial activity against Bacillus subtilis ATCC 6633 assessed as zone of inhibition at 30 uL for 24 hrs at 30 degC by disk diffusion test; type: functional; summary of the method: as §3
# Pseudomonas aeruginosa = assay: Antimicrobial activity against Pseudomonas aeruginosa ATCC 35032 assessed as zone of inhibition at 30 uL for 24 hrs at 37 degC by disk diffusion test; type: functional, organism-based
# Summary of the method: (§4)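 Compound (30 µL of a fresh 1000 µg/mL DMSO stock) goes into a 6 mm well cut in Mueller Hinton agar inoculated with 0.1 mL broth culture adjusted to 0.5 McFarland (about 1×10^8 cells/mL). Plates are incubated 24 h at 37 °C, then zone of inhibition diameter is measured in mm.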
# Micrococcus luteus = assay: Antimicrobial activity against Micrococcus luteus ATCC 9341 assessed as zone of inhibition at 30 uL for 24 hrs at 30 degC by disk diffusion test; type: functional, organism-based; summary of the method: as §3
# MCF7 [7] = assay: Antiproliferative activity against human MCF7 cells after 24 and 72 hrs by MTT assay; type: functional, cell-based; summary of the method: as §2
# Staphylococcus aureus = assay: Antimicrobial activity against Staphylococcus aureus ATCC 25923 assessed as zone of inhibition at 30 uL for 24 hrs at 37 degC by disk diffusion test; type: functional, organism-based; summary of the method: as §4
# Caco-2 [8] = assay: Antiproliferative activity against human Caco2 cells after 24 and 72 hrs by MTT assay; type: functional, cell-based; summary of the method: as §2
# Caco-2 [9] = assay: Induction of apoptosis in human Caco2 cells at 20 uM after 48 hrs by Hoechst 33258/propidium iodide staining based phase contrast microscopic analysis; type: functional; summary of the method: as §1
# HL-60 [10] = assay: Induction of apoptosis in human HL60 cells at 20 uM after 48 hrs by Hoechst 33258/propidium iodide staining based phase contrast microscopic analysis; type: functional; summary of the method: as §1
# [11] = Antiproliferative activity against human Saos2 cells after 24 and 72 hrs by MTT assay; type: functional, cell-based; conditions: SAOS-2; summary of the method: as §2
# Cyberlindnera jadinii = assay: Antimicrobial activity against Candida utilis ATCC 9950 assessed as zone of inhibition at 30 uL for 24 hrs at 30 degC by disk diffusion test; type: functional, organism-based; summary of the method: as §3
# HL-60 [12] = assay: Induction of necrosis in human HL60 cells at 20 uM after 48 hrs by Hoechst 33258/propidium iodide staining based phase contrast microscopic analysis; type: functional; summary of the method: as §1
# HT-29 [13] = assay: Induction of necrosis in human HT-29 cells at 20 uM after 48 hrs by Hoechst 33258/propidium iodide staining based phase contrast microscopic analysis; type: functional; summary of the method: as §1
# Proteus vulgaris = assay: Antimicrobial activity against Proteus vulgaris ATCC 33420 assessed as zone of inhibition at 30 uL for 24 hrs at 37 degC by disk diffusion test; type: functional, organism-based; summary of the method: as §4
# Enterococcus faecalis = assay: Antimicrobial activity against Enterococcus faecalis ATCC 29212 assessed as zone of inhibition at 30 uL for 24 hrs at 37 degC by disk diffusion test; type: functional, organism-based; summary of the method: as §4
# SAOS-2 [14] = assay: Induction of necrosis in human Saos2 cells at 20 uM after 48 hrs by Hoechst 33258/propidium iodide staining based […] microscopic analysis; type: functional; summary of the method: as §1
# Bacillus thuringiensis [15] = assay: Antimicrobial activity against Bacillus thuringiensis for 24 hrs by microdillution method; type: functional
# Summary of the method: (§5)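 Broth microdilution. Compound is dissolved in DMSO (2 mg/mL) and diluted in Mueller Hinton broth as two-fold serial dilutions from 256 to 0.125 µg/mL. Bacteria are pre-grown in nutrient broth at 30 °C, and the final inoculum is about 10^6 cfu/mL. Tests are incubated 37 °C for 24 h. MIC is the lowest concentration giving complete inhibition. Streptomycin is the positive control.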
# Candida albicans = assay: Antimicrobial activity against Candida albicans ATCC 10231 assessed as zone of inhibition at 30 uL for 24 hrs at 30 degC by disk diffusion test; type: functional, organism-based; summary of the method: as §3
# Bacillus cereus [16] = assay: Antimicrobial activity against Bacillus cereus ATCC 11778 for 24 hrs by microdillution method; type: functional; conditions: ATCC 11778, 24 h; summary of the method: as §5
# Klebsiella pneumoniae = assay: Antimicrobial activity against Klebsiella pneumoniae ATCC 13882 assessed as zone of inhibition at 30 uL for 24 hrs at 37 degC by disk diffusion test; type: functional, organism-based; summary of the method: as §4
# [17] = test system: Staphylococcus epidermidis; assay: Antimicrobial activity against Staphylococcus epidermidis ATCC 12228 assessed as zone of inhibition at 30 uL for 24 hrs at 37 degC by disk diffusion test; type: functional, organism-based; summary of the method: as §4
# HeLa [18] = assay: Induction of necrosis in human HeLa cells at 20 uM after 48 hrs by Hoechst 33258/propidium iodide staining based phase contrast microscopic analysis; type: functional; summary of the method: as §1
# Escherichia coli = assay: Antimicrobial activity against Escherichia coli ATCC 25922 assessed as zone of inhibition at 30 uL for 24 hrs at 37 degC by disk diffusion test; type: functional, organism-based; summary of the method: as §4
# Candida tropicalis = assay: Antimicrobial activity against Candida tropicalis assessed as zone of inhibition at 30 uL for 24 hrs at 30 degC by disk diffusion test; type: functional, organism-based; summary of the method: as §3
# Bacillus cereus [19] = assay: Antimicrobial activity against Bacillus cereus ATCC 11778 assessed as zone of inhibition at 30 uL for 24 hrs at 30 degC by disk diffusion test; type: functional; summary of the method: as §3
# MCF7 [20] = assay: Induction of necrosis in human MCF7 cells at 20 uM after 48 hrs by Hoechst 33258/propidium iodide staining based phase contrast microscopic analysis; type: functional; summary of the method: as §1
# HeLa [21] = assay: Induction of apoptosis in human HeLa cells at 20 uM after 48 hrs by Hoechst 33258/propidium iodide staining based phase contrast microscopic analysis; type: functional; summary of the method: as §1
# Salmonella typhimurium = assay: Antimicrobial activity against Salmonella typhimurium ATCC 14028 assessed as zone of inhibition at 30 uL for 24 hrs at 37 degC by disk diffusion test; type: functional, organism-based; conditions: Salmonella enterica subsp. enterica serovar Typhimurium; summary of the method: as §4
# HT-29 [22] = assay: Antiproliferative activity against human HT-29 cells after 24 and 72 hrs by MTT assay; type: functional, cell-based; summary of the method: as §2
# Bacillus subtilis [23] = assay: Antimicrobial activity against Bacillus subtilis ATCC 6633 for 24 hrs by microdillution method; type: functional; conditions: ATCC 6633, 24 h; summary of the method: as §5
# HeLa [24] = assay: Antiproliferative activity against human HeLa cells after 24 and 72 hrs by MTT assay; type: functional, cell-based; summary of the method: as §2
# HT-29 [25] = assay: Induction of apoptosis in human HT-29 cells at 20 uM after 48 hrs by Hoechst 33258/propidium iodide staining based phase contrast microscopic analysis; type: functional; summary of the method: as §1
Compound,Activity (SAOS-2 [1]) [%],IC50 (HL-60 [2]) [µM],Activity (Caco-2 [3]) [%],diameter of the inhibition zone (DIZ) (Nakaseomyces glabratus),diameter of the inhibition zone (DIZ) (Bacillus thuringiensis [4]) [mm],diameter of the inhibition zone (DIZ) (Saccharomyces cerevisiae),Activity (MCF7 [5]) [%],diameter of the inhibition zone (DIZ) (Bacillus subtilis [6]) [mm],diameter of the inhibition zone (DIZ) (Pseudomonas aeruginosa),diameter of the inhibition zone (DIZ) (Micrococcus luteus),IC50 (MCF7 [7]) [µM],diameter of the inhibition zone (DIZ) (Staphylococcus aureus),IC50 (Caco-2 [8]) [µM],Activity (Caco-2 [9]) [%],Activity (HL-60 [10]) [%],IC50 [11] [µM],diameter of the inhibition zone (DIZ) (Cyberlindnera jadinii),Activity (HL-60 [12]) [%],Activity (HT-29 [13]) [%],diameter of the inhibition zone (DIZ) (Proteus vulgaris),also measured
CC(=O)O[C@H]1CC[C@]2(C)[C@H]3CC=C4[C@@H]5CC(C)(C)CC[C@]5(C(=O)O)CC[C@@]4(C)[C@]3(C)CC[C@H]2[C@]1(C)/C=N\O,1,5.98,17,inactive,12,inactive,5,13,inactive,inactive,10.8,inactive,28.2,0,6,8.95,inactive,52,28,inactive,diameter of the inhibition zone (DIZ) (Enterococcus faecalis): inactive; Activity (SAOS-2 [14]): 46%; MIC (Bacillus thuringiensis [15]): 64 µg/mL; diameter of the inhibition zone (DIZ) (Candida albicans): inactive; MIC (Bacillus cereus [16]): 64 µg/mL; diameter of the inhibition zone (DIZ) (Klebsiella pneumoniae): inactive; diameter of the inhibition zone (DIZ) [17]: inactive; Activity (HeLa [18]): 64%; diameter of the inhibition zone (DIZ) (Escherichia coli): inactive; diameter of the inhibition zone (DIZ) (Candida tropicalis): inactive; diameter of the inhibition zone (DIZ) (Bacillus cereus [19]): 12 mm; Activity (MCF7 [20]): 55%; Activity (HeLa [21]): 0%; diameter of the inhibition zone (DIZ) (Salmonella typhimurium): inactive; IC50 (HT-29 [22]): 6.71 µM; MIC (Bacillus subtilis [23]): 32 µg/mL; IC50 (HeLa [24]): 116 µM; Activity (HT-29 [25]): 0.6%
CC(=O)O[C@H]1CC[C@]2(C)[C@H]3CC=C4[C@@H]5CC(C)(C)CC[C@]5(C(=O)O)CC[C@@]4(C)[C@]3(C)CC[C@H]2[C@]1(C)C=O,3,10.8,55,inactive,10,inactive,5,11,inactive,inactive,20.5,inactive,17.4,3,8,8.24,inactive,25,20,inactive,diameter of the inhibition zone (DIZ) (Enterococcus faecalis): inactive; Activity (SAOS-2 [14]): 44%; MIC (Bacillus thuringiensis [15]): 128 µg/mL; diameter of the inhibition zone (DIZ) (Candida albicans): inactive; MIC (Bacillus cereus [16]): 128 µg/mL; diameter of the inhibition zone (DIZ) (Klebsiella pneumoniae): inactive; diameter of the inhibition zone (DIZ) [17]: inactive; Activity (HeLa [18]): 33%; diameter of the inhibition zone (DIZ) (Escherichia coli): inactive; diameter of the inhibition zone (DIZ) (Candida tropicalis): inactive; diameter of the inhibition zone (DIZ) (Bacillus cereus [19]): 9 mm; Activity (MCF7 [20]): 29%; Activity (HeLa [21]): 4%; diameter of the inhibition zone (DIZ) (Salmonella typhimurium): inactive; IC50 (HT-29 [22]): 11.1 µM; MIC (Bacillus subtilis [23]): 64 µg/mL; IC50 (HeLa [24]): 35 µM; Activity (HT-29 [25]): 0.8%
